The values below come from ChEMBL document CHEMBL1148950, “Indole glucoalkaloids from Chimarrhis turbinata and their evaluation as antioxidant agents and acetylcholinesterase inhibitors” (J Nat Prod, 2004).

The test system of test [1] is Radical scavenging activity. The test can be described thus: Antioxidant activity assessed as DPPH radical scavenging activity. In kind it is functional. In outline: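 Radical scavenging against DPPH with rutin as the reference standard. The value is the concentration in µM needed to scavenge 50% of DPPH free radicals.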
Test [2] has as its target Acetylcholinesterase (Homo sapiens) (UniProt P22303). The test can be described thus: Inhibition of acetylcholinesterase at 1.0 uM by TLC screening assay.
For test [3] the target is unchanged. The test can be described thus: Inhibition of acetylcholinesterase at 0.1 uM by TLC screening assay. In outline: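 TLC bioautography on silica gel. Samples in MeOH or MeOH-CH2Cl2 at 0.1 and 1.0 mM were spotted (2 µL), with physostigmine and galanthamine references at 0.1 and 0.01 µM. The plate was sprayed to saturation with 1:1 1 mM DTNB/[…] iodide in buffer, dried 5 min, then sprayed with 3 U/mL AChE. White spots on a yellow background were scored as inhibition.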

For another test, the target named is T1, Acetylcholinesterase (Rattus norvegicus, UniProt P37136).
T1 sequence (P37136 whole entry): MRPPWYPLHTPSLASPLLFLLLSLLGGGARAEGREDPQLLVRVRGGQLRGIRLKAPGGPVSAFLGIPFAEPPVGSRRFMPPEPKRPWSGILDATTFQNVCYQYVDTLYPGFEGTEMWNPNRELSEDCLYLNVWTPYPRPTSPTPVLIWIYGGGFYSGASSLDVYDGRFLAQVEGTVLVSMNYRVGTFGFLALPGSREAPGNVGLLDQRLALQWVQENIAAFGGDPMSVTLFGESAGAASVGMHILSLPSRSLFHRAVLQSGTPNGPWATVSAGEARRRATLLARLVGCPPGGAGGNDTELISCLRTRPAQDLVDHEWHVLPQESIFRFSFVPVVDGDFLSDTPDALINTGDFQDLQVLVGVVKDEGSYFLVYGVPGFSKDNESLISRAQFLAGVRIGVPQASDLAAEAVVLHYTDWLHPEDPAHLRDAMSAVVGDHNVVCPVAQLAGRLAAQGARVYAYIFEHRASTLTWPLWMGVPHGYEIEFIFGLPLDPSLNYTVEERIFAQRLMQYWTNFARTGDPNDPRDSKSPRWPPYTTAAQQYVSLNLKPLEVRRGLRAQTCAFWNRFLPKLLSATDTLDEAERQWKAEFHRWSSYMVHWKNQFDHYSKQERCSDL
Description: Inhibition of rat brain acetylcholinesterase by colorimetric method.

Calls of active or inactive are those of the source. No cut-off for these calls is given here.

Sequence of Acetylcholinesterase (Homo sapiens) (P22303 whole entry): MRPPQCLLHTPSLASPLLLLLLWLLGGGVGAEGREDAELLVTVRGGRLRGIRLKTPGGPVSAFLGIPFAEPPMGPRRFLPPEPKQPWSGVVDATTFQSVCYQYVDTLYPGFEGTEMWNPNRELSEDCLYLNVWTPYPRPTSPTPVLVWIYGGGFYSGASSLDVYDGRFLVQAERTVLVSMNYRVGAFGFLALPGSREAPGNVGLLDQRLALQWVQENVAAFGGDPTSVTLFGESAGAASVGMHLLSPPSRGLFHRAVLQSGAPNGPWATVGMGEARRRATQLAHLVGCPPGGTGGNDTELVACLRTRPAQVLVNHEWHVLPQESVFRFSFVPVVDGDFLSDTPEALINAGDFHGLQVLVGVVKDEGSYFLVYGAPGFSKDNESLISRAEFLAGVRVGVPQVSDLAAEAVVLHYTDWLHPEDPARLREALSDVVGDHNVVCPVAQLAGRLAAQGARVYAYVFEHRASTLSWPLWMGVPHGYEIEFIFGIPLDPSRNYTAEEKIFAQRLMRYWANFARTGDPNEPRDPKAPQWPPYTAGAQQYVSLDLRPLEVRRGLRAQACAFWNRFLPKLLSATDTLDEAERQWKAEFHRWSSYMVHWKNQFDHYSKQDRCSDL

As to `C=CC1C(CC2=NCCc3c2[nH]c2ccccc32)C(C(=O)OC)=CO[C@H]1O[C@@H]1O[C@H](CO)[C@@H](O)[C@H](O)[C@H]1O` (stereo partly drawn), in test [1], the IC50 is 55.1 µM.
Take `C=CC1C(C[C@@H]2NC(C(=O)O)Cc3c2[nH]c2ccccc32)C(C(=O)OC)=CO[C@H]1O[C@@H]1O[C@H](CO)[C@@H](O)[C@H](O)[C@H]1O` (stereo partly drawn): the IC50 in test [1] amounted to 47.1 µM.
Same read-out and setting: then `C=CC1C(CC2=NCCc3c2[nH]c2ccccc32)C(C(=O)O)=CO[C@H]1O[C@@H]1O[C@H](CO)[C@@H](O)[C@H](O)[C@H]1O` (stereo partly drawn), with 52.3 µM; and `C=CC1C(Cc2nc(C(=O)O)cc3c2[nH]c2ccc(O)cc23)C(C(=O)OC)=CO[C@H]1O[C@@H]1O[C@H](CO)[C@@H](O)[C@H](O)[C@H]1O` (stereo partly drawn) [CORDIFOLINE], with 18.3 µM.
Consider `C=C[C@H]1[C@H](O[C@H]2O[C@H](CO)[C@@H](O)[C@H](O)[C@H]2O)OC=C(C(=O)OC)[C@H]1Cc1nc(C(=O)O)cc2c1[nH]c1ccccc12` [DESOXYCORDIFOLINE], for which the IC50 in test [1] was 49.9 µM. In addition, the outcome in test [2] was Active.
On to `Cc1nc(C(=O)O)cc2c1[nH]c1ccccc12` [HARMAN-3-CARBOXYLIC ACID], for which the IC50 in test [1] is 45.5 µM.
On to `C[C@@H]1O[C@@H](OC[C@H]2O[C@@H](Oc3c(-c4ccc(O)c(O)c4)oc4cc(O)cc(O)c4c3=O)[C@H](O)[C@@H](O)[C@@H]2O)[C@H](O)[C@H](O)[C@H]1O` [RUTIN], for which, in test [1], the IC50 worked out at 12.3 µM.
Still for that read-out and setting: to `C=C[C@H]1[C@H](O[C@@H]2O[C@H](CO)[C@@H](O)[C@H](O)[C@H]2O)OC=C(C(=O)OC)[C@H]1C[C@@H]1NCCc2c1[nH]c1ccccc21` [STRICTOSIDINE] belongs 56 µM.
With `C=CC1C(C[C@@H]2NCCc3c2[nH]c2ccccc32)C(C(=O)O)=CO[C@H]1O[C@@H]1O[C@H](CO)[C@@H](O)[C@H](O)[C@H]1O` (stereo partly drawn) [STRICTOSIDINIC ACID], the IC50 in test [1] worked out at 49.7 µM.
With `C=C[C@H]1[C@@H](/C(=C/O)C(=O)OC)C[C@H]2c3[nH]c4ccccc4c3CCN2[C@H]1O[C@H]1O[C@@H](CO)[C@H](O)[C@@H](O)[C@@H]1O` [TURBINATINE], the IC50 in test [1] is 50.9 µM; at Acetylcholinesterase, 1.86 µM. Moreover, the result in test [3] was Active.
